Reference: PMC6119551 (Neuropharmacology, 2018)

How the values were obtained:
[1] = target: T1, human 5-HT2C receptors (Homo sapiens, UniProt P28335); assay: Calcium mobilization, HEK293 cells expressing human 5-HT2C; type: cell-based; details: for Emax: HEK293, read-out: 5-HT2C Mobilization of Calcium % Emax
T1 sequence (P28335 33-458): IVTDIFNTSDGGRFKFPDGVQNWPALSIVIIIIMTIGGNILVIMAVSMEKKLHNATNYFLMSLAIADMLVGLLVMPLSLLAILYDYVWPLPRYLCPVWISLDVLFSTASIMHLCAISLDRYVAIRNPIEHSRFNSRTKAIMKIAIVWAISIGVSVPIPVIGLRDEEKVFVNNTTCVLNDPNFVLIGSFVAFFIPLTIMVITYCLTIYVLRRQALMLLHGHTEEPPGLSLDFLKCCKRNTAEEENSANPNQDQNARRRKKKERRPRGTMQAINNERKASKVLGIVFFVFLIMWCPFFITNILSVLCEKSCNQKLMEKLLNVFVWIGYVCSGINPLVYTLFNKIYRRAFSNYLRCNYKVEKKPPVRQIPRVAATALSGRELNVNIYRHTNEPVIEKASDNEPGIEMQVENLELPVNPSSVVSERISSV

[2] = test system: 5-HT2A receptor; details: ref Eshleman et al. (2014); cited from earlier work
[3] = ref Eshleman et al. (2014); cited from earlier work
[4] = test system: male rats; assay: Body temperature via implanted transponder; type: in vivo, rat; details: sc, all doses tested, 15-120 min post-injection
[5] = target: T2, human 5-HT2A receptors (Homo sapiens, UniProt P28223); assay: Calcium mobilization, HEK293 cells expressing human 5-HT2A; type: cell-based; details: for Fold more potent than NBOMe counterpart in 5-HT2A-mediated calcium mobilization: 2C-C vs 25C-NBOMe, 2C-I vs 25I-NBOMe; for Emax: HEK293, read-out: 5-HT2A Mobilization of Calcium %Emax
T2 sequence (P28223 whole entry): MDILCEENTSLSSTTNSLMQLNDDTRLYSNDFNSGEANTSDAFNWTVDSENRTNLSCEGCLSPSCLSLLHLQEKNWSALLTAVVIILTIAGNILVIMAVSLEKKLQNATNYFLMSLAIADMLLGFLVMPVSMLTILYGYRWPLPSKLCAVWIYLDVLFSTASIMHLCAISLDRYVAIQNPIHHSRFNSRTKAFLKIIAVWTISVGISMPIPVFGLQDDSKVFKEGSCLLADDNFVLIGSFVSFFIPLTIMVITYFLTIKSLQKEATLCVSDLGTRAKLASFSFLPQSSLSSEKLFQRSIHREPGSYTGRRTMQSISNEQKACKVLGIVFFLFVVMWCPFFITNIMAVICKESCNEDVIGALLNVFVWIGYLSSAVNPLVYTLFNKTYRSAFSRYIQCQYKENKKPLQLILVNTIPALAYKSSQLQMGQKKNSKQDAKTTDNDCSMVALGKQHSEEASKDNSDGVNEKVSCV

[6] = test system: 5-HT2A receptor; details: ref Eshleman et al. (2014); cited from earlier work; remark: listed apart in the source
[7] = test system: male rats; assay: Back muscle contractions; type: in vivo, rat; details: sc; for Doses significantly increasing summed BMC vs vehicle: rats, Bonferroni p<0.05; for Rat BMC ED50: summed BMC over 2 h, rising phase of dose-effect function
Summary of the method: (§1)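 Male Sprague-Dawley rats (250–300 g) with ≥2 weeks of acclimation, one sc injection per weekly session of saline or one of 4 doses (1.0 mL/kg), N=9/group. Dose ranges were 0.03–1.0, 0.01–0.3 or 0.1–3.0 mg/kg depending on compound. WDS and BMC were counted by a non-blind rater in eight 90-s periods every 15 min and summed. ED50 came from nonlinear regression of score versus log dose on the rising phase.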

[8] = test system: male rats; assay: Wet dog shakes; type: in vivo, rat; details: sc; for Doses significantly increasing summed WDS vs vehicle: Bonferroni p<0.05
Summary of the method: as §1

[9] = target: 5-HT2A receptors in rat brain tissue (Rattus norvegicus, UniProt P14842); assay: [3H]M100907 radioligand binding in rat brain tissue
Sequence of 5-HT2A receptors in rat brain tissue (P14842 whole entry): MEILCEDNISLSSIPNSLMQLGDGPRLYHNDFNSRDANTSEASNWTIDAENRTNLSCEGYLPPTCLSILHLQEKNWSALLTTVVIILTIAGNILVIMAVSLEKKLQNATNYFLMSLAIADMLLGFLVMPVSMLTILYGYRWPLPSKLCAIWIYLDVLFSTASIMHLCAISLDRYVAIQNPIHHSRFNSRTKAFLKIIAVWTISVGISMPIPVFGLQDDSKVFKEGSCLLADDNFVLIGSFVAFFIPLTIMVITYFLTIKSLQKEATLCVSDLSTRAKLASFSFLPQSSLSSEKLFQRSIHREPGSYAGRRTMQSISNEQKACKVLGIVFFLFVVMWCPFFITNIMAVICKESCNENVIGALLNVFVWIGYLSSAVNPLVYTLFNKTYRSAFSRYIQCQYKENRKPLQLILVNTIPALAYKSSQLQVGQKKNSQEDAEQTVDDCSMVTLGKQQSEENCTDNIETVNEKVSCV

[10] = test system: mice; details: sc, ref Halberstadt and Geyer, 2014; cited from earlier work
[11] = test system: rats; details: cited from earlier work
[12] = test system: mice; details: ref Gatch et al., 2017; cited from earlier work
[13] = target: T2, human 5-HT2A receptors; details: 25C-NBOMe vs 2C-C, 25I-NBOMe vs 2C-I; ref Rickli et al., 2015; cited from earlier work
[14] = test system: male rats; assay: M100907 antagonism of agonist-induced WDS and BMC; type: in vivo, rat
Summary of the method: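 Male Sprague-Dawley rats got sc M100907 (0.1 mg/kg in 1:9 DMSO:saline) or its vehicle 30 min before sc agonist or saline, with agonists at fixed doses of 0.03–1.0 mg/kg. Summed WDS and BMC came from eight 90-s observations at 15-min intervals by a non-blind rater. Rats were tested weekly, N=9/group, by Bonferroni comparison with Veh/Veh.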

[15] = test system: 5-HT2A; details: ref Marek and Aghajanian, 1994; cited from earlier work
[16] = 0.1 mg/kg M100907 30 min before 0.03 mg/kg 25C-NBOMe
[17] = 0.1 mg/kg M100907 30 min before 0.1 mg/kg 25I-NBOMe
[18] = 0.1 mg/kg M100907 30 min before 0.3 mg/kg 2C-C
[19] = 0.1 mg/kg M100907 30 min before 1.0 mg/kg 2C-I
[20] = 0.1 mg/kg M100907 30 min before 1.0 mg/kg DOI sc

| Structure (SMILES) | EC50 [1] [nM] | Emax [1] [%] | Functional activity in the IP assay [2] | Effect on body temperature [4] | EC50 [5] [nM] | Fold more potent than NBOMe counterpart in 5-HT2A-mediated calcium mobilization [5] [fold] | Emax [5] [%] | Functional activity in the [3H]AA assay [6] | Doses significantly increasing summed BMC vs vehicle [7] | Doses significantly increasing summed WDS vs vehicle ([8]; rats) | IC50 [9] [nM] | Rat BMC ED50 [7] [mg/kg] | ED50 in the head twitch assay [10] [mg/kg] | Effect on locomotor activity [12] | Fold greater affinity for human 5-HT2A receptors than 2C counterpart [13] [fold] | further results |
| --- | --- | --- | --- | --- | --- | --- | --- | --- | --- | --- | --- | --- | --- | --- | --- | --- |
| COc1cc(CCN)c(OC)cc1Cl [Compound 2C-C, 2-(4-chloro-2,5-dimethoxyphenyl)ethanamine] | 77.6 ± 5.5 | 29 | full agonist | failed to significantly alter body temperature at any dose tested | 4.57 ± 0.5 | 13 | 95 | full agonist | Significant stimulation of both behaviors occurred after administration of 0.3, 1.0, and 3.0 mg/kg doses | Significant stimulation of both behaviors occurred after administration of 0.3, 1.0, and 3.0 mg/kg doses | 308 ± 21.6 |  |  |  |  | Substitution for MDMA in drug discrimination [3]: fully substitutes |
| COc1cc(CCN)c(OC)cc1I [Compound 2C-I, 2-(4-iodo-2,5-dimethoxyphenyl)ethanamine] | 47.2 ± 6.7 | 28 | agonist | failed to alter body temperature at any dose tested | 3.97 ± 0.7 | 8 | 89 | antagonist | increases in BMC occurred after 0.3, 1.0, and 3.0 mg/kg doses | Significant stimulation of shaking behavior ocurred after 1.0 and 3.0 mg/kg doses | 125 ± 13 | 0.192 ± 0.060 | 0.83 |  |  | Substitution for prototypical hallucinogens like LSD in drug discrimination [3]: fully substitutes |
| COc1cc(CCNCc2ccccc2OC)c(OC)cc1Cl [Compound 25C-NBOMe, 2-(4-chloro-2,5-dimethoxyphenyl)-N-[(2-methoxyphenyl)methyl]ethanamine] | 178 ± 25 | 60 |  | did not significantly alter body temperature at any dose tested | 61.7 ± 3.5 |  | 104 |  | stimulation of contractions occured after 0.03, 0.1 and 0.3 mg/kg doses | Significant stimulation of shaking behavior occured after 0.03 and 0.1 mg/kg doses | 8.7 ± 1 |  |  | dose-dependently reduced locomotor activity | 18 | DOM-appropriate responding ([11]; dose of 0.03 mg/kg, ref Gatch and colleagues (2017)): < 20%; Substitution for DOM in drug discrimination ([11]; ip, ref Gatch et al., 2017): fully substituted; Substitution for MDMA in drug discrimination ([11]; ip, ref Gatch et al., 2017): only partially substituting |
| COc1cc(CCNCc2ccccc2OC)c(OC)cc1I [Compound 25I-NBOMe, 2-(4-iodo-2,5-dimethoxyphenyl)-N-[(2-methoxyphenyl)methyl]ethanamine] | 88.9 ± 11 | 70 |  | did not significantly alter body temperature at any dose tested | 34.7 ± 4.2 |  | 108 |  | increases in contractions occurred after the 0.03, 0.1, and 0.3 mg/kg doses | Significant increases in shakes occured after the 0.1 and 0.3 mg/kg doses | 3.9 ± 0.4 | 0.037 ± 0.011 | 0.08 | dose-dependently reduced locomotor activity | 6 | Fold more potent than 2C counterpart in inducing WDS ([8]; rats, 25C-NBOMe vs 2C-C, 25I-NBOMe vs 2C-I): 10 fold; Rat WDS ED50 ([8]; summed WDS over 2 h, rising phase of dose-effect function): 0.062 ± 0.026 mg/kg; Fold more potent than 2C-I at eliciting head twitch behavior [10]: about 10 fold |
| COc1cc(CC(C)N)c(OC)cc1I (stereo not drawn) [DOI, 1-(4-iodo-2,5-dimethoxyphenyl)propan-2-amine, reference compound] | 47.7 ± 3 | 50 |  | no significant effects on body temperature at any dose tested |  |  | 109 |  | significant increases in both behaviors occurring after 0.1, 0.3, and 1.0 mg/kg | significant increases in both behaviors occurring after 0.1, 0.3, and 1.0 mg/kg | 56.1 ± 4.9 |  |  |  |  |  |
| COc1cccc([C@H](O)C2CCN(CCc3ccc(F)cc3)CC2)c1OC [Compound M100907, (R)-(2,3-dimethoxyphenyl){1-[2-(4-fluorophenyl)ethyl]-4-piperidinyl}methanol] |  |  |  |  |  |  |  |  |  |  |  |  |  |  |  | Effect on BMC induced by 25C-NBOMe [14, 16]: significantly decreased; Effect on WDS induced by 25C-NBOMe [14, 16]: significantly decreased WDS; Effect on BMC induced by 25I-NBOMe [14, 17]: decreased; Effect on WDS induced by 25I-NBOMe [14, 17]: decreased WDS; Effect on BMC induced by 2C-C [14, 18]: decreased; Effect on WDS induced by 2C-C [14, 18]: decreased WDS; Effect on BMC induced by 2C-I [14, 19]: decreased; Effect on WDS induced by 2C-I [14, 19]: decreased WDS; Effect on BMC induced by DOI [14, 20]: significantly decreased shakes and contractions; Effect on WDS induced by DOI [14, 20]: significantly decreased shakes and contractions; Selectivity for 5-HT2A over 5-HT2C and other receptor subtypes [15]: more than 100 fold |
